Source: ChEMBL document CHEMBL5230165, “Synthesis of bis-furyl-pyrrolo[3,4-b]pyridin-5-ones via Ugi-Zhu reaction and in vitro activity assays against human SARS-CoV-2 and in silico studies on its main proteins” (RSC Med Chem, 2023)
Calls of active or inactive are those of the source. No cut-off for these calls is given here.

What was measured:
[1] = Cytotoxicity against African green monkey Vero E6 cells assessed as cell viability upto 10 uM incubated for 48 hrs by crystal violet staining assay relative to control; format: toxicity, cell-based, Vero C1008; conditions: chlorocebus sabaeus, read-out: Activity
Method in brief: (§1)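 Vero E6 cells were seeded at 25 000 per well 24 h ahead in DMEM with 8% FBS at 37 °C and 5% CO2. Compounds were tested at 0.001–100 μM for 48 h, with a 0.5% DMSO vehicle control. Cells were fixed in formaldehyde and stained with crystal violet, the dye was released with 10% acetic acid, and A590 was read. Viability is relative to untreated medium. IC50 came from polynomial regression.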

Vero C1008 = test: Cytotoxicity against African green monkey Vero E6 cells assessed as reduction in cell viability at 100 uM incubated for 48 hrs by crystal violet staining assay; format: toxicity, cell-based; conditions: chlorocebus sabaeus, vero c1008, 48 h; method in brief: as §1
SARS-CoV-2 [2] = test: Antiviral activity against SARS-CoV-2 infected in African green monkey Vero E6 cells assessed as inhibition of viral infection at 10 uM pre-infected with cells for 1 hrs followed by compound addition and measured after 24 hrs by crystal violet staining based plaque reduction assay; format: functional; conditions: for Activity: Severe acute respiratory syndrome coronavirus 2
[3] = Cytotoxicity against African green monkey Vero E6 cells assessed as cell viability incubated for 48 hrs by crystal violet staining assay; format: toxicity, cell-based, Vero C1008; conditions: African green monkey (Chlorocebus sabaeus)
SARS-CoV-2 [4] = test: Antiviral activity against SARS-CoV-2 infected in African green monkey Vero E6 cells assessed as inhibition of viral infection at 10 uM incubated for 1 hrs followed by compound washout and measured after 24 hrs by crystal violet staining based plaque assay relative to control; format: functional; conditions: Severe acute respiratory syndrome coronavirus 2, Vero C1008

Structure (SMILES) | viability at 48 h, up to 10 µM [1] | Activity (Vero C1008) | inhibition at 10 µM (SARS-CoV-2 [2]; Severe acute respiratory syndrome coronavirus 2, Vero C1008) | IC50 at 48 h [3] | inhibition at 10 µM (SARS-CoV-2 [4]) | Activity (SARS-CoV-2 [2])
O=C1c2cc(N3CCOCC3)c(Cc3ccccc3)nc2C(c2ccoc2)N1Cc1ccco1 (stereo unspecified) | ≥ 100% | Toxic | 53% | 85.1 µM |  | 
O=C1c2cc(N3CCOCC3)c(Cc3ccc(O)cc3)nc2C(c2ccco2)N1Cc1ccco1 (stereo unspecified) | ≥ 100% | Toxic |  | 153 µM | 77% | inactive
O=C1c2cc(N3CCOCC3)c(Cc3ccccc3)nc2C(c2ccco2)N1CC1CCCO1 (stereo unspecified) | ≥ 100% | Toxic |  | 76.9 µM |  | 
O=C1c2cc(N3CCOCC3)c(Cc3ccccc3)nc2C(c2ccoc2)N1CC1CCCO1 (stereo unspecified) | ≥ 100% | Toxic |  | 290 µM | 9.4% | inactive
O=C1c2cc(N3CCOCC3)c(Cc3ccccc3)nc2C(c2ccco2)N1Cc1ccco1 (stereo unspecified) | ≥ 100% | Toxic |  | 276 µM | 19.4% | inactive
O=C1c2cc(N3CCOCC3)c(Cc3ccccc3)nc2C(C2CCCO2)N1Cc1ccco1 (stereo unspecified) | ≥ 100% |  |  | 612 µM | 31.9% | Active
